According to ChEMBL document CHEMBL5030505, “Assessment of NR4A Ligands That Directly Bind and Modulate the Orphan Nuclear Receptor Nurr1” (J Med Chem, 2020):
One block for each compound: values may come before it. The source made the active and inactive calls. The calls are words filed in the database; no cut-off is given here.

Assays:
Assay type in all cases: cell-based
[1] = molecular target: Nuclear receptor subfamily 4 group A member 2 (Homo sapiens) (UniProt P43354); assay: Modulation of full length human Nurr1 expressed in PC12 cells co-transfected with luciferase reporter plasmid harboring NurRE response element at 0.244 to 15.63 uM incubated for 18 by luciferase reporter gene assay; conditions: PC-12, dose 0.244-15.63 µM
How it was run: (§1)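 Here PC12 cells (FK-12 medium, 15% horse serum, 2.5% FBS, 37°C, 5% CO2) received full-length Nurr1 (2 μg) without RXRα, plus 3xNBRE- or 3xNurRE-luciferase reporter (6 μg), for 18 h. Cells were replated at 10,000/well for 4 h, then treated with ligand or vehicle in quadruplicate for 18 h. Luciferase luminescence was normalized to vehicle-treated cells. Results are mean ± s.e.m. (n=4) from 2 independent experiments, with one-way ANOVA against vehicle.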

SKNBE2 = assay: Modulation of Gal4-fused VP16 expressed in SKNBE(2) cells co-transfected with UAS repoter gene assessed as decrease in luciferase activity at 0.244 to 15.63 uM incubated for 18 hrs by luciferase reporter gene assay; conditions: Human alphaherpesvirus 2, filed as modulator, dose 0.244-15.63 µM
How it was run: (§2)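 Cells in 10-cm dishes were transfected with Gal4-VP16 expression plasmid (2 μg) plus 5xUAS-luciferase reporter (2 μg) for 18 h. They were replated at 10,000 cells/well for 4 h, then given ligand or vehicle (water, ethanol or DMSO) in quadruplicate for 18 h. Luciferase was read with Britelite Plus. Fold change is versus vehicle-treated cells, with one-way ANOVA versus vehicle.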

HEK-293T = assay: Cytotoxicity against human HEK293T cells assessed as reduction in cell viability at 0.244 to 15.63 microM incubated for 18 hrs by Cell titer-glo assay; conditions: dose 0.244-15.63 µM
How it was run: (§3)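 Cells seeded at 1.5 million per 10-cm dish. Next day they were replated at 10,000 cells/well and rested 4 h. Ligand or vehicle (water, ethanol or DMSO, by ligand) was added in dose-response format in quadruplicate. After 18 h, viability was read by CellTiter-Glo luminescence. Data are mean ± s.e.m., generally representative of 2 independent experiments. One-way ANOVA versus vehicle.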

[2] = molecular target: Nuclear receptor subfamily 4 group A member 2 (Homo sapiens) (UniProt P43354); assay: Modulation of full length human Nurr1 expressed in SKNBE(2) cells co-transfected with RXRalpha and luciferase reporter plasmid harboring NurRE response element at 0.244 to 15.63 uM incubated for 18 by luciferase reporter gene assay; conditions: SKNBE2, dose 0.244-15.63 µM, time 18.0 hrs
How it was run: (§4)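 SK-N-BE(2)-C cells were kept in 1:1 EMEM/F12 with 10% FBS at 37°C and 5% CO2. They were cotransfected with full-length Nurr1 (1 μg), full-length RXRα (1 μg) and 3xNBRE- or 3xNurRE-luc reporter (6 μg) for 18 h, replated at 10,000 cells/well for 4 h, and then treated with ligand or vehicle in quadruplicate for 18 h. The readout was luciferase luminescence as fold over vehicle, reported as mean ± s.e.m. (n=4) from 2 independent experiments, one-way ANOVA.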

[3] = molecular target: Nuclear receptor subfamily 4 group A member 2 (Homo sapiens) (UniProt P43354); assay: Modulation of full length human Nurr1 expressed in HEK293T cells co-transfected with RXRalpha and luciferase reporter plasmid harboring NBRE response element at 0.244 to 15.63 uM incubated for 18 by luciferase reporter gene assay; conditions: dose 0.244-15.63 µM, time 18.0 hrs
How it was run: (§5)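 Full-length Nurr1 plasmid, alone (2 μg) or 1 μg plus full-length RXRα (1 μg), cotransfected with 3xNBRE- or 3xNurRE-luciferase reporter (6 μg) using Lipofectamine 2000, 18 h. Cells replated at 10,000/well for 4 h. Four ligand concentrations, or vehicle (water, ethanol or DMSO), added in quadruplicate for 18 h. Luciferase read. Fold change vs vehicle, mean ± s.e.m., one-way ANOVA vs vehicle.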

PC-12 [4] = assay: Cytotoxicity against rat PC-12 cells assessed as reduction in cell viability at 0.244 to 15.63 microM incubated for 18 hrs by Cell titer-glo assay; conditions: pc-12, 18 h, dose 0.244-15.63 µM; how it was run: as §3
[5] = molecular target: Nuclear receptor subfamily 4 group A member 2 (Homo sapiens) (UniProt P43354); assay: Modulation of full length human Nurr1 expressed in HEK293T cells co-transfected with luciferase reporter plasmid harboring NBRE response element at 0.244 to 15.63 uM incubated for 18 by luciferase reporter gene assay; conditions: dose 0.244-15.63 µM, time 18.0 hrs; how it was run: as §5
[6] = molecular target: Nuclear receptor subfamily 4 group A member 2 (Homo sapiens) (UniProt P43354); assay: Modulation of full length human Nurr1 expressed in SKNBE(2) cells co-transfected with luciferase reporter plasmid harboring NBRE response element at 0.244 to 15.63 uM incubated for 18 by luciferase reporter gene assay; conditions: SKNBE2, dose 0.244-15.63 µM
[7] = molecular target: Nuclear receptor subfamily 4 group A member 2 (Homo sapiens) (UniProt P43354); assay: Modulation of full length human Nurr1 expressed in SKNBE(2) cells co-transfected with RXRalpha and luciferase reporter plasmid harboring NBRE response element at 0.244 to 15.63 uM incubated for 18 by luciferase reporter gene assay; conditions: SKNBE2, dose 0.244-15.63 µM; how it was run: as §4
[8] = molecular target: Nuclear receptor subfamily 4 group A member 2 (Homo sapiens) (UniProt P43354); assay: Modulation of full length human Nurr1 expressed in HEK293T cells co-transfected with RXRalpha and luciferase reporter plasmid harboring NurRE response element at 0.244 to 15.63 uM incubated for 18 by luciferase reporter gene assay; conditions: dose 0.244-15.63 µM, time 18.0 hrs; how it was run: as §5
[9] = molecular target: Nuclear receptor subfamily 4 group A member 2 (Homo sapiens) (UniProt P43354); assay: Modulation of full length human Nurr1 expressed in PC12 cells co-transfected with RXRalpha and luciferase reporter plasmid harboring NBRE response element at 0.244 to 15.63 uM incubated for 18 by luciferase reporter gene assay; conditions: PC-12, dose 0.244-15.63 µM, time 18.0 hrs
How it was run: (§6)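 PC12 cells were grown at 37°C and 5% CO2 in […] medium with 15% horse serum and 2.5% FBS. They were transfected with full-length Nurr1 (1 μg) plus full-length RXRα (1 μg) and 3xNBRE- or 3xNurRE-luciferase reporter (6 μg) for 18 h, then replated at 10,000 cells/well for 4 h. Ligand or vehicle (water, ethanol or DMSO) was added in quadruplicate for 18 h. Luminescence was read as fold change over vehicle. Results are mean ± s.e.m., n=4, from 2 independent experiments, analysed by one-way ANOVA against vehicle.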

SK-N-BE(2) = assay: Cytotoxicity against human SKNBE2 cells assessed as reduction in cell viability at 0.244 to 15.63 uM incubated for 18 hrs by Cell titer-glo assay; conditions: dose 0.244-15.63 µM; how it was run: as §3
PC-12 [10] = assay: Modulation of Gal4-fused VP16 expressed in PC12 cells co-transfected with UAS repoter gene assessed as decrease in luciferase activity at 0.244 to 15.63 uM incubated for 18 hrs by luciferase reporter gene assay; conditions: Human alphaherpesvirus 2, filed as modulator, dose 0.244-15.63 µM; how it was run: as §2
[11] = molecular target: Nuclear receptor subfamily 4 group A member 2 (Homo sapiens) (UniProt P43354); assay: Modulation of full length human Nurr1 expressed in PC12 cells co-transfected with luciferase reporter plasmid harboring NBRE response element at 0.244 to 15.63 uM incubated for 18 by luciferase reporter gene assay; conditions: PC-12, dose 0.244-15.63 µM, time 18.0 hrs; how it was run: as §1
HEK293T = assay: Modulation of Gal4-fused VP16 expressed in HEK293T cells co-transfected with UAS repoter gene assessed as decrease in luciferase activity at 0.244 to 15.63 uM incubated for 18 hrs by luciferase reporter gene assay; conditions: Human alphaherpesvirus 2, filed as modulator, dose 0.244-15.63 µM; how it was run: as §2
[12] = molecular target: Nuclear receptor subfamily 4 group A member 2 (Homo sapiens) (UniProt P43354); assay: Modulation of full length human Nurr1 expressed in SKNBE(2) cells co-transfected with luciferase reporter plasmid harboring NurRE response element at 0.244 to 15.63 uM incubated for 18 by luciferase reporter gene assay; conditions: SKNBE2, dose 0.244-15.63 µM, time 18.0 hrs
[13] = molecular target: Nuclear receptor subfamily 4 group A member 2 (Homo sapiens) (UniProt P43354); assay: Modulation of full length human Nurr1 expressed in PC12 cells co-transfected with RXRalpha and luciferase reporter plasmid harboring NurRE response element at 0.244 to 15.63 uM incubated for 18 by luciferase reporter gene assay; conditions: PC-12, dose 0.244-15.63 µM, time 18.0 hrs; how it was run: as §6
[14] = molecular target: Nuclear receptor subfamily 4 group A member 2 (Homo sapiens) (UniProt P43354); assay: Modulation of full length human Nurr1 expressed in HEK293T cells co-transfected with luciferase reporter plasmid harboring NurRE response element at 0.244 to 15.63 uM incubated for 18 by luciferase reporter gene assay; conditions: dose 0.244-15.63 µM, time 18.0 hrs; how it was run: as §5
[15] = molecular target: Nuclear receptor subfamily 4 group A member 2 (Homo sapiens) (UniProt P43354); assay: Modulation of full length human Nurr1 expressed in HEK293T cells co-transfected with RXRalpha and luciferase reporter plasmid harboring NBRE response element assessed as decrease in luciferase activity at 0.244 to 15.63 uM incubated for 18 by luciferase reporter gene assay; conditions: filed as modulator, dose 0.244-15.63 µM, time 18.0 hrs; how it was run: as §5
[16] = molecular target: Nuclear receptor subfamily 4 group A member 2 (Homo sapiens) (UniProt P43354); assay: Modulation of full length human Nurr1 expressed in SKNBE(2) cells co-transfected with luciferase reporter plasmid harboring NurRE response element assessed as decrease in luciferase activity at 0.244 to 15.63 uM incubated for 18 by luciferase reporter gene assay; conditions: SKNBE2, filed as modulator, dose 0.244-15.63 µM, time 18.0 hrs
[17] = molecular target: Nuclear receptor subfamily 4 group A member 2 (Homo sapiens) (UniProt P43354); assay: Modulation of full length human Nurr1 expressed in SKNBE(2) cells co-transfected with luciferase reporter plasmid harboring NBRE response element assessed as decrease in luciferase activity at 0.244 to 15.63 uM incubated for 18 by luciferase reporter gene assay; conditions: SKNBE2, filed as modulator, dose 0.244-15.63 µM, time 18.0 hrs
How it was run: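 Transfection of SK-N-BE(2)-C cells (1:1 EMEM/F12, 10% FBS, 37°C, 5% CO2) used full-length Nurr1 alone (2 μg, no RXRα) with 3xNBRE- or 3xNurRE-luciferase reporter (6 μg) for 18 h. Cells were replated at 10,000/well for 4 h, then exposed to ligand or vehicle in quadruplicate for 18 h. Luminescence was expressed as fold over vehicle, as mean ± s.e.m. (n=4) from 2 independent experiments, one-way ANOVA against vehicle.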

[18] = molecular target: Nuclear receptor subfamily 4 group A member 2 (Homo sapiens) (UniProt P43354); assay: Modulation of full length human Nurr1 expressed in HEK293T cells co-transfected with luciferase reporter plasmid harboring NBRE response element assessed as decrease in luciferase activity at 0.244 to 15.63 uM incubated for 18 by luciferase reporter gene assay; conditions: filed as modulator, dose 0.244-15.63 µM, time 18.0 hrs; how it was run: as §5
[19] = molecular target: Nuclear receptor subfamily 4 group A member 2 (Homo sapiens) (UniProt P43354); assay: Modulation of full length human Nurr1 expressed in SKNBE(2) cells co-transfected with RXRalpha and luciferase reporter plasmid harboring NurRE response element assessed as decrease in luciferase activity at 0.244 to 15.63 uM incubated for 18 by luciferase reporter gene assay; conditions: SKNBE2, filed as modulator, dose 0.244-15.63 µM, time 18.0 hrs; how it was run: as §4
[20] = molecular target: Nuclear receptor subfamily 4 group A member 2 (Homo sapiens) (UniProt P43354); assay: Modulation of full length human Nurr1 expressed in PC12 cells co-transfected with luciferase reporter plasmid harboring NurRE response element assessed as decrease in luciferase activity at 0.244 to 15.63 uM incubated for 18 by luciferase reporter gene assay; conditions: PC-12, filed as modulator, dose 0.244-15.63 µM, time 18.0 hrs; how it was run: as §1
[21] = molecular target: Nuclear receptor subfamily 4 group A member 2 (Homo sapiens) (UniProt P43354); assay: Modulation of full length human Nurr1 expressed in SKNBE(2) cells co-transfected with RXRalpha and luciferase reporter plasmid harboring NBRE response element assessed as decrease in luciferase activity at 0.244 to 15.63 uM incubated for 18 by luciferase reporter gene assay; conditions: SKNBE2, filed as modulator, dose 0.244-15.63 µM, time 18.0 hrs; how it was run: as §4
[22] = molecular target: Nuclear receptor subfamily 4 group A member 2 (Homo sapiens) (UniProt P43354); assay: Modulation of full length human Nurr1 expressed in HEK293T cells co-transfected with RXRalpha and luciferase reporter plasmid harboring NurRE response element assessed as decrease in luciferase activity at 0.244 to 15.63 uM incubated for 18 by luciferase reporter gene assay; conditions: filed as modulator, dose 0.244-15.63 µM, time 18.0 hrs; how it was run: as §5
[23] = molecular target: Nuclear receptor subfamily 4 group A member 2 (Homo sapiens) (UniProt P43354); assay: Modulation of full length human Nurr1 expressed in HEK293T cells co-transfected with luciferase reporter plasmid harboring NurRE response element assessed as decrease in luciferase activity at 0.244 to 15.63 uM incubated for 18 by luciferase reporter gene assay; conditions: filed as modulator, dose 0.244-15.63 µM, time 18.0 hrs; how it was run: as §5

Nuclear receptor subfamily 4 group A member 2 (Homo sapiens), sequence (P43354 whole entry): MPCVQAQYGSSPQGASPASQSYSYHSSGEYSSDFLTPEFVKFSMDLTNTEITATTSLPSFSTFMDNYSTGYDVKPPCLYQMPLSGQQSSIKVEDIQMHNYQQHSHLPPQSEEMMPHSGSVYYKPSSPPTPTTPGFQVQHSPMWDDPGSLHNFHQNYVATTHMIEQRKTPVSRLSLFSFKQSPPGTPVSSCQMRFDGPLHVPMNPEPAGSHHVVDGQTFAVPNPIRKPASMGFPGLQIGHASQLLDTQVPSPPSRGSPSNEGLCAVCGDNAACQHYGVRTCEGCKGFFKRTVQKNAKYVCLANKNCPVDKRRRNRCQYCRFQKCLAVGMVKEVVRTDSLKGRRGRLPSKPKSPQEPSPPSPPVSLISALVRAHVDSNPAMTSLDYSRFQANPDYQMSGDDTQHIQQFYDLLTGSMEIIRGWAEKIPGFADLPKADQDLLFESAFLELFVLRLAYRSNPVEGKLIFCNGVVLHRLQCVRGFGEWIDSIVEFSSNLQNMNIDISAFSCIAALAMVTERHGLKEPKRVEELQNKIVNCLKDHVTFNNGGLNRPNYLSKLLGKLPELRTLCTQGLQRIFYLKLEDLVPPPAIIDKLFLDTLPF

Activity [1]: inactive
Activity [2]: inactive
Activity [3]: inactive
Activity [5]: inactive
Activity [6]: inactive
Activity [7]: inactive
Activity [8]: inactive
Activity [9]: inactive
Activity [11]: inactive
Activity [12]: inactive
Activity [13]: inactive
Activity [14]: inactive
Compound: CCCCCCCC(=O)c1cc(OC)c(OC)c(OC)c1CC(=O)OCC
Activity (SKNBE2): Active
Activity (HEK-293T): Toxic
Activity (PC-12 [4]): Toxic
Activity (SK-N-BE(2)): Toxic
Activity (PC-12 [10]): Active
Activity (HEK293T): Active

Activity [15]: Active
Activity [16]: Active
Activity [17]: Active
Activity [18]: Active
Activity [19]: Active
Activity [20]: Active
Activity [21]: Active
Activity [22]: Active
Activity [23]: Active
Compound: C=C1C(=O)O[C@@H]2C[C@@]3(C)CCCC(=C)[C@@H]3C[C@H]12 [ISOALANTOLACTONE]
Activity (SKNBE2): Active
Activity (HEK-293T): Toxic
Activity (PC-12 [4]): Toxic
Activity (SK-N-BE(2)): Toxic
Activity (PC-12 [10]): Active
Activity (HEK293T): Active
